Test system: U2OS
Assay: Multiplex assay against U2OS
Format: toxicity, cell-based
Conditions: human
Procedure, shortened: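 Four dyes were applied at seeding to live cells: Hoechst33342, BioTracker Green Microtubule Cytoskeleton Dye, MitoTracker Red and Annexin V Alexa Fluor 680. Imaging after compound addition used a CQ1 microscope at 37°C and 5% CO2. CellPathfinder machine-learning gating then sorted cells into Hoechst high-intensity objects or normal cells, normal cells into healthy, pyknosed or fragmented nuclei, and pyknosed cells into mitotic or apoptotic, with tubulin, mitochondrial-mass and membrane-permeability phenotypes given as per cents of healthy-nucleus cells.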

[1] = 12 h, 1 µM, compound concentration 1 uM, replicate 1
[2] = 12 h, 1 µM, compound concentration 1 uM, replicate 2
[3] = 12 h, 10 µM, compound concentration 10 uM, replicate 1
[4] = 12 h, 10 µM, compound concentration 10 uM, replicate 2
[5] = 24 h, 1 µM, compound concentration 1 uM, replicate 1
[6] = 24 h, 1 µM, compound concentration 1 uM, replicate 2
[7] = 24 h, 10 µM, compound concentration 10 uM, replicate 1
[8] = 24 h, 10 µM, compound concentration 10 uM, replicate 2
[9] = 48 h, 1 µM, compound concentration 1 uM, replicate 1
[10] = 48 h, 1 µM, compound concentration 1 uM, replicate 2
[11] = 48 h, 10 µM, compound concentration 10 uM, replicate 1
[12] = 48 h, 10 µM, compound concentration 10 uM, replicate 2

CN1CCCC(n2nc(Cc3ccc(Cl)cc3)c3ccccc3c2=O)CC1.Cl (stereo not given) [AZELASTINE HYDROCHLORIDE]
Population Apoptotic (%) [1]: 42%
Population Fragmented Nuclei (%) [1]: 12%
Population Healthy Nuclei (%) [1]: 71%
Population Hoechst High Intensity Objects (%) [1]: 8%
Population Membrane Permeable-Phenotype (%) [1]: 11%
Population Mitochondria Different-Phenotype (%) [1]: 64%
Population Mitotic Cells (%) [1]: 57%
Population Normal (%) [1]: 91%
Population Pyknosed Nuclei (%) [1]: 16%
Population Tubulin-Different-Phenotype (%) [1]: 70%
Total Cell Count [1]: 95
Population Apoptotic (%) [2]: 25%
Population Fragmented Nuclei (%) [2]: 6%
Population Healthy Nuclei (%) [2]: 84%
Population Hoechst High Intensity Objects (%) [2]: 11%
Population Membrane Permeable-Phenotype (%) [2]: 7%
Population Mitochondria Different-Phenotype (%) [2]: 57%
Population Mitotic Cells (%) [2]: 75%
Population Normal (%) [2]: 88%
Population Pyknosed Nuclei (%) [2]: 8%
Population Tubulin-Different-Phenotype (%) [2]: 68%
Total Cell Count [2]: 51
Population Apoptotic (%) [3]: 63%
Population Fragmented Nuclei (%) [3]: 18%
Population Healthy Nuclei (%) [3]: 52%
Population Hoechst High Intensity Objects (%) [3]: 12%
Population Membrane Permeable-Phenotype (%) [3]: 77%
Population Mitochondria Different-Phenotype (%) [3]: 97%
Population Mitotic Cells (%) [3]: 36%
Population Normal (%) [3]: 87%
Population Pyknosed Nuclei (%) [3]: 28%
Population Tubulin-Different-Phenotype (%) [3]: 97%
Total Cell Count [3]: 87
Population Apoptotic (%) [4]: 57%
Population Fragmented Nuclei (%) [4]: 14%
Population Healthy Nuclei (%) [4]: 70%
Population Hoechst High Intensity Objects (%) [4]: 4%
Population Membrane Permeable-Phenotype (%) [4]: 84%
Population Mitochondria Different-Phenotype (%) [4]: 98%
Population Mitotic Cells (%) [4]: 42%
Population Normal (%) [4]: 95%
Population Pyknosed Nuclei (%) [4]: 15%
Population Tubulin-Different-Phenotype (%) [4]: 100%
Total Cell Count [4]: 96
Population Apoptotic (%) [5]: 33%
Population Fragmented Nuclei (%) [5]: 16%
Population Healthy Nuclei (%) [5]: 65%
Population Hoechst High Intensity Objects (%) [5]: 5%
Population Membrane Permeable-Phenotype (%) [5]: 5%
Population Mitochondria Different-Phenotype (%) [5]: 70%
Population Mitotic Cells (%) [5]: 66%
Population Normal (%) [5]: 94%
Population Pyknosed Nuclei (%) [5]: 17%
Population Tubulin-Different-Phenotype (%) [5]: 68%
Total Cell Count [5]: 108
Population Apoptotic (%) [6]: 50%
Population Fragmented Nuclei (%) [6]: 7%
Population Healthy Nuclei (%) [6]: 76%
Population Hoechst High Intensity Objects (%) [6]: 8%
Population Membrane Permeable-Phenotype (%) [6]: 10%
Population Mitochondria Different-Phenotype (%) [6]: 57%
Population Mitotic Cells (%) [6]: 50%
Population Normal (%) [6]: 91%
Population Pyknosed Nuclei (%) [6]: 15%
Population Tubulin-Different-Phenotype (%) [6]: 50%
Total Cell Count [6]: 57
Population Apoptotic (%) [7]: 90%
Population Fragmented Nuclei (%) [7]: 29%
Population Healthy Nuclei (%) [7]: 46%
Population Hoechst High Intensity Objects (%) [7]: 10%
Population Membrane Permeable-Phenotype (%) [7]: 95%
Population Mitochondria Different-Phenotype (%) [7]: 97%
Population Mitotic Cells (%) [7]: 9%
Population Normal (%) [7]: 89%
Population Pyknosed Nuclei (%) [7]: 24%
Population Tubulin-Different-Phenotype (%) [7]: 100%
Total Cell Count [7]: 99
Population Apoptotic (%) [8]: 95%
Population Fragmented Nuclei (%) [8]: 16%
Population Healthy Nuclei (%) [8]: 58%
Population Hoechst High Intensity Objects (%) [8]: 4%
Population Membrane Permeable-Phenotype (%) [8]: 98%
Population Mitochondria Different-Phenotype (%) [8]: 100%
Population Mitotic Cells (%) [8]: 4%
Population Normal (%) [8]: 95%
Population Pyknosed Nuclei (%) [8]: 25%
Total Cell Count [8]: 96
Population Apoptotic (%) [9]: 54%
Population Fragmented Nuclei (%) [9]: 15%
Population Healthy Nuclei (%) [9]: 67%
Population Hoechst High Intensity Objects (%) [9]: 6%
Population Membrane Permeable-Phenotype (%) [9]: 5%
Population Mitochondria Different-Phenotype (%) [9]: 37%
Population Mitotic Cells (%) [9]: 45%
Population Normal (%) [9]: 93%
Population Pyknosed Nuclei (%) [9]: 16%
Population Tubulin-Different-Phenotype (%) [9]: 53%
Total Cell Count [9]: 143
Population Apoptotic (%) [10]: 50%
Population Fragmented Nuclei (%) [10]: 11%
Population Healthy Nuclei (%) [10]: 74%
Population Hoechst High Intensity Objects (%) [10]: 7%
Population Membrane Permeable-Phenotype (%) [10]: 16%
Population Mitochondria Different-Phenotype (%) [10]: 41%
Population Mitotic Cells (%) [10]: 50%
Population Normal (%) [10]: 92%
Population Pyknosed Nuclei (%) [10]: 14%
Population Tubulin-Different-Phenotype (%) [10]: 47%
Total Cell Count [10]: 77
Population Apoptotic (%) [11]: 87%
Population Fragmented Nuclei (%) [11]: 23%
Population Healthy Nuclei (%) [11]: 39%
Population Hoechst High Intensity Objects (%) [11]: 11%
Population Membrane Permeable-Phenotype (%) [11]: 93%
Population Mitochondria Different-Phenotype (%) [11]: 100%
Population Mitotic Cells (%) [11]: 12%
Population Normal (%) [11]: 88%
Population Pyknosed Nuclei (%) [11]: 36%
Total Cell Count [11]: 95
Population Apoptotic (%) [12]: 93%
Population Fragmented Nuclei (%) [12]: 22%
Population Healthy Nuclei (%) [12]: 48%
Population Hoechst High Intensity Objects (%) [12]: 5%
Population Membrane Permeable-Phenotype (%) [12]: 98%
Population Mitochondria Different-Phenotype (%) [12]: 98%
Population Mitotic Cells (%) [12]: 6%
Population Normal (%) [12]: 94%
Population Pyknosed Nuclei (%) [12]: 29%
Population Tubulin-Different-Phenotype (%) [12]: 100%
Total Cell Count [12]: 119

Cc1nc(-c2ccc(-c3ccc(C(=O)N4CCc5cc6c(cc54)C4(CCN(C)CC4)CO6)cc3)c(C)c2)no1 [SB-224289]
Population Apoptotic (%) [1]: 50%
Population Fragmented Nuclei (%) [1]: 11%
Population Healthy Nuclei (%) [1]: 74%
Population Hoechst High Intensity Objects (%) [1]: 8%
Population Membrane Permeable-Phenotype (%) [1]: 6%
Population Mitochondria Different-Phenotype (%) [1]: 43%
Population Mitotic Cells (%) [1]: 50%
Population Normal (%) [1]: 91%
Population Pyknosed Nuclei (%) [1]: 13%
Population Tubulin-Different-Phenotype (%) [1]: 46%
Total Cell Count [1]: 130
Population Apoptotic (%) [2]: 28%
Population Fragmented Nuclei (%) [2]: 4%
Population Healthy Nuclei (%) [2]: 81%
Population Hoechst High Intensity Objects (%) [2]: 12%
Population Membrane Permeable-Phenotype (%) [2]: 10%
Population Mitochondria Different-Phenotype (%) [2]: 42%
Population Mitotic Cells (%) [2]: 71%
Population Normal (%) [2]: 87%
Population Pyknosed Nuclei (%) [2]: 14%
Population Tubulin-Different-Phenotype (%) [2]: 37%
Total Cell Count [2]: 65
Population Apoptotic (%) [3]: 62%
Population Fragmented Nuclei (%) [3]: 19%
Population Healthy Nuclei (%) [3]: 61%
Population Hoechst High Intensity Objects (%) [3]: 7%
Population Membrane Permeable-Phenotype (%) [3]: 45%
Population Mitochondria Different-Phenotype (%) [3]: 98%
Population Mitotic Cells (%) [3]: 37%
Population Normal (%) [3]: 92%
Population Pyknosed Nuclei (%) [3]: 19%
Population Tubulin-Different-Phenotype (%) [3]: 98%
Total Cell Count [3]: 147
Population Apoptotic (%) [4]: 63%
Population Fragmented Nuclei (%) [4]: 7%
Population Healthy Nuclei (%) [4]: 77%
Population Hoechst High Intensity Objects (%) [4]: 11%
Population Membrane Permeable-Phenotype (%) [4]: 54%
Population Mitochondria Different-Phenotype (%) [4]: 100%
Population Mitotic Cells (%) [4]: 36%
Population Normal (%) [4]: 88%
Population Pyknosed Nuclei (%) [4]: 15%
Population Tubulin-Different-Phenotype (%) [4]: 100%
Total Cell Count [4]: 56
Population Apoptotic (%) [5]: 53%
Population Healthy Nuclei (%) [5]: 75%
Population Hoechst High Intensity Objects (%) [5]: 6%
Population Membrane Permeable-Phenotype (%) [5]: 4%
Population Mitochondria Different-Phenotype (%) [5]: 40%
Population Mitotic Cells (%) [5]: 46%
Population Normal (%) [5]: 93%
Population Pyknosed Nuclei (%) [5]: 9%
Population Tubulin-Different-Phenotype (%) [5]: 25%
Total Cell Count [5]: 152
Population Apoptotic (%) [6]: 0%
Population Fragmented Nuclei (%) [6]: 15%
Population Healthy Nuclei (%) [6]: 77%
Population Hoechst High Intensity Objects (%) [6]: 9%
Population Membrane Permeable-Phenotype (%) [6]: 6%
Population Mitochondria Different-Phenotype (%) [6]: 38%
Population Mitotic Cells (%) [6]: 100%
Population Normal (%) [6]: 90%
Population Pyknosed Nuclei (%) [6]: 7%
Population Tubulin-Different-Phenotype (%) [6]: 22%
Total Cell Count [6]: 73
Population Apoptotic (%) [7]: 75%
Population Fragmented Nuclei (%) [7]: 24%
Population Healthy Nuclei (%) [7]: 51%
Population Hoechst High Intensity Objects (%) [7]: 9%
Population Membrane Permeable-Phenotype (%) [7]: 84%
Population Mitochondria Different-Phenotype (%) [7]: 98%
Population Mitotic Cells (%) [7]: 25%
Population Normal (%) [7]: 90%
Population Pyknosed Nuclei (%) [7]: 23%
Population Tubulin-Different-Phenotype (%) [7]: 98%
Total Cell Count [7]: 171
Population Apoptotic (%) [8]: 76%
Population Fragmented Nuclei (%) [8]: 16%
Population Healthy Nuclei (%) [8]: 56%
Population Hoechst High Intensity Objects (%) [8]: 11%
Population Membrane Permeable-Phenotype (%) [8]: 86%
Population Mitochondria Different-Phenotype (%) [8]: 100%
Population Mitotic Cells (%) [8]: 23%
Population Normal (%) [8]: 88%
Population Pyknosed Nuclei (%) [8]: 26%
Population Tubulin-Different-Phenotype (%) [8]: 100%
Total Cell Count [8]: 63
Population Apoptotic (%) [9]: 54%
Population Fragmented Nuclei (%) [9]: 12%
Population Healthy Nuclei (%) [9]: 77%
Population Hoechst High Intensity Objects (%) [9]: 6%
Population Membrane Permeable-Phenotype (%) [9]: 3%
Population Mitochondria Different-Phenotype (%) [9]: 15%
Population Mitotic Cells (%) [9]: 45%
Population Normal (%) [9]: 93%
Population Tubulin-Different-Phenotype (%) [9]: 15%
Total Cell Count [9]: 156
Population Apoptotic (%) [10]: 50%
Population Fragmented Nuclei (%) [10]: 9%
Population Healthy Nuclei (%) [10]: 80%
Population Hoechst High Intensity Objects (%) [10]: 9%
Population Membrane Permeable-Phenotype (%) [10]: 8%
Population Mitochondria Different-Phenotype (%) [10]: 14%
Population Mitotic Cells (%) [10]: 50%
Population Normal (%) [10]: 90%
Population Pyknosed Nuclei (%) [10]: 10%
Population Tubulin-Different-Phenotype (%) [10]: 11%
Total Cell Count [10]: 88
Population Apoptotic (%) [11]: 81%
Population Fragmented Nuclei (%) [11]: 27%
Population Healthy Nuclei (%) [11]: 28%
Population Hoechst High Intensity Objects (%) [11]: 15%
Population Membrane Permeable-Phenotype (%) [11]: 94%
Population Mitochondria Different-Phenotype (%) [11]: 97%
Population Mitotic Cells (%) [11]: 18%
Population Normal (%) [11]: 84%
Population Pyknosed Nuclei (%) [11]: 44%
Population Tubulin-Different-Phenotype (%) [11]: 97%
Total Cell Count [11]: 225
Population Apoptotic (%) [12]: 88%
Population Fragmented Nuclei (%) [12]: 8%
Population Healthy Nuclei (%) [12]: 46%
Population Hoechst High Intensity Objects (%) [12]: 18%
Population Membrane Permeable-Phenotype (%) [12]: 75%
Population Mitochondria Different-Phenotype (%) [12]: 100%
Population Mitotic Cells (%) [12]: 11%
Population Normal (%) [12]: 81%
Population Pyknosed Nuclei (%) [12]: 45%
Population Tubulin-Different-Phenotype (%) [12]: 100%
Total Cell Count [12]: 85
